Measurements reported in ChEMBL document CHEMBL1145160, “Neoclerodane diterpenes as a novel scaffold for mu opioid receptor ligands” (J Med Chem, 2005).
Calls of active or inactive are those of the source. The calls are words filed in the database; no cut-off is given here.

Key:
[1] = biological target: T1, Kappa-type opioid receptor (Homo sapiens, UniProt P41145); experiment: Stimulatory effect on [35S]GTP gammaS binding to Opioid receptor kappa1 expressed in CHO cells compared to 500 nM U50,488; format: functional, cell-based
Outline: (§1)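 Membranes from CHO cells stably transfected with DNA for the human μ, δ or κ opioid receptor; agonist-stimulated [35S]GTPγS binding measured; potency given as EC50 ± SD, efficacy as Emax.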

[2] = biological target: T2, Mu-type opioid receptor (Homo sapiens, UniProt P35372); experiment: Stimulation of [35S]GTP-gamma-S, binding to Opioid receptor mu1 expressed in CHO cells; format: functional, cell-based; outline: as §1
[3] = biological target: Opioid receptors; delta & kappa (Homo sapiens) (UniProt P41145+P41143); experiment: Relative affinity for human opioid receptor delta1 and kappa1; format: protein assay
[4] = biological target: T2, Mu-type opioid receptor; experiment: Stimulatory effect on [35S]-GTP gammaS binding to Opioid receptor mu1 expressed in CHO cells compared to 10 uM DAMGO; format: cell-based; outline: as §1
[5] = biological target: T1, Kappa-type opioid receptor; experiment: Stimulation of [35S]GTP-gamma-S, binding to Opioid receptor kappa1 expressed in CHO cells; format: functional, cell-based; outline: as §1
[6] = biological target: Opioid receptors; mu & kappa (Homo sapiens) (UniProt P41145+P35372); experiment: Relative affinity for human opioid receptor mu1 and kappa1; format: protein assay
[7] = biological target: T3, Delta-type opioid receptor (Homo sapiens, UniProt P41143); experiment: Inhibition of [125I]- IOXY binding to human Opioid receptor delta1
[8] = biological target: T2, Mu-type opioid receptor; experiment: Stimulatory effect on [35S]-GTP gammaS binding to Opioid receptor mu1 expressed in CHO cells compared to 10 uM DAMGO; ND = Not determined; format: cell-based; outline: as §1
[9] = biological target: T2, Mu-type opioid receptor; experiment: Stimulation of [35S]GTP-gamma-S, binding to Opioid receptor mu1 expressed in CHO cells; ND = Not determined; format: functional, cell-based; outline: as §1
[10] = biological target: T2, Mu-type opioid receptor; experiment: Inhibition of [125I]- IOXY binding to human Opioid receptor mu1
[11] = biological target: T3, Delta-type opioid receptor; experiment: Stimulation of [35S]-GTP gammaS binding to Opioid receptor delta 1 expressed in CHO cells; ND = Not determined; format: functional, cell-based; outline: as §1
[12] = biological target: T1, Kappa-type opioid receptor; experiment: Inhibition of [125I]- IOXY binding to human Opioid receptor kappa1
[13] = system: Mus musculus; experiment: In vivo antinociceptive activity against opioid receptor in mouse p-phenylquinone writhing test; No inhibition (inactive at 1 uM); format: functional, organism-based
[14] = system: Mus musculus; experiment: In vivo opioid receptor activity in mouse tail flick assay; format: functional
[15] = system: Mus musculus; experiment: In vivo antinociceptive activity against opioid receptor in mouse hot plate […] assay; No inhibition (inactive at 30 uM); format: functional, organism-based
[16] = system: Mus musculus; experiment: In vivo opioid receptor activity in mouse p-phenylquinone writhing assay; format: functional
[17] = system: Mus musculus; experiment: In vivo opioid receptor activity in mouse hot plate assay

T1 sequence (P41145 whole entry): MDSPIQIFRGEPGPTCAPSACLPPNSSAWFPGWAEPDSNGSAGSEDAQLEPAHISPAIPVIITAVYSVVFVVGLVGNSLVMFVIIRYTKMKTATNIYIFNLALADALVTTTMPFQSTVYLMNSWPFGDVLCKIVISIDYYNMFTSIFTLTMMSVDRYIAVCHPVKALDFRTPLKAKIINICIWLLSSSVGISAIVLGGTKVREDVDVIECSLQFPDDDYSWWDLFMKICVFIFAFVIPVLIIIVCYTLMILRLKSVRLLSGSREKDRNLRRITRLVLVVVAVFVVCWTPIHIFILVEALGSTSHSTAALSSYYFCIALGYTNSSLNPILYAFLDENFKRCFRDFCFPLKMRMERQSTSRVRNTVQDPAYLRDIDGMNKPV
Chain of Opioid receptors; delta & kappa (Homo sapiens) (P41143 whole entry, looked up): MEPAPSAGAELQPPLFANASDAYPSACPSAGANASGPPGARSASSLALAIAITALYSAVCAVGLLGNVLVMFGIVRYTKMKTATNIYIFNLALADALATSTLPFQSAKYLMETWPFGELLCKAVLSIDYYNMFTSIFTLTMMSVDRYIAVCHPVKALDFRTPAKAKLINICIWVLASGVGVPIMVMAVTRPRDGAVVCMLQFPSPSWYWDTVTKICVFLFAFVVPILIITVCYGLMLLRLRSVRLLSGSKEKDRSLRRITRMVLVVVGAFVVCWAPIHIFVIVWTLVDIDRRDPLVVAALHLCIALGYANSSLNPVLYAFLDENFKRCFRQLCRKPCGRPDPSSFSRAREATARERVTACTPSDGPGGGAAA
Chain of Opioid receptors; delta & kappa (Homo sapiens) (P41145 whole entry, looked up): as the sequence (P41145 whole entry) above
T3 sequence (P41143 whole entry): as the sequence (P41143 whole entry, looked up) above
T2 sequence (P35372 whole entry): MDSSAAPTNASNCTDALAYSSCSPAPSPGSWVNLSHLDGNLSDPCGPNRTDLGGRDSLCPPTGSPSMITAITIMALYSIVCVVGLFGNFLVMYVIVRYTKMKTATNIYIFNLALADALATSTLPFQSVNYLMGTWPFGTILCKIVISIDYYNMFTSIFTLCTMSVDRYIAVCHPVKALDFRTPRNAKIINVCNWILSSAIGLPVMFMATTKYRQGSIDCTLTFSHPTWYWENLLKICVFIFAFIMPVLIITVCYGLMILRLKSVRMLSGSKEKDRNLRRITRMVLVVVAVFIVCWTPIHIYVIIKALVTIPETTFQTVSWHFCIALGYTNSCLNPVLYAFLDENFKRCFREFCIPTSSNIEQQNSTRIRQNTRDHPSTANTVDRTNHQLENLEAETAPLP
Chain of Opioid receptors; mu & kappa (Homo sapiens) (P35372 whole entry, looked up): as the sequence (P35372 whole entry) above
Chain of Opioid receptors; mu & kappa (Homo sapiens) (P41145 whole entry, looked up): as the sequence (P41145 whole entry) above

COC(=O)[C@@H]1C[C@H](OC(=O)c2ccccc2)C(=O)[C@H]2[C@@]1(C)CC[C@H]1C(=O)O[C@H](c3ccoc3)C[C@]21C [HERKINORIN]
Emax [1]: 140% | EC50 [2]: 0.5 µM | Selectivity [3]: 12 | Emax [4]: 130% | EC50 [5]: 1.32 µM | Selectivity [6]: 0.13 | Ki [7]: 1.17 µM

COC(=O)[C@@H]1C[C@H](OC(=O)c2cccnc2)C(=O)[C@H]2[C@@]1(C)CC[C@H]1C(=O)O[C@H](c3ccoc3)C[C@]21C
Emax [1]: 76% | Emax [8]: 110% | Selectivity [3]: 3 | EC50 [5]: 5.74 µM | Selectivity [6]: 0.04 | EC50 [9]: 2.1 µM | Ki [7]: 4.82 µM

COC(=O)[C@@H]1C[C@H](OC(C)=O)[C@H](OC(C)=O)[C@H]2[C@@]1(C)CC[C@H]1C(=O)O[C@H](c3ccoc3)C[C@]21C
Ki [10]: > 10 µM | Selectivity [3]: > 15 | Selectivity [6]: > 15 | Ki [7]: > 10 µM

COC(=O)[C@@H]1C[C@H](OC(=O)Nc2ccccc2)C(=O)[C@H]2[C@@]1(C)CC[C@H]1C(=O)O[C@H](c3ccoc3)C[C@]21C
EC50 [11]: 2.53 µM | Emax [1]: 100% | Selectivity [3]: 2 | Emax [4]: 92% | EC50 [5]: 0.48 µM | Selectivity [6]: 0.2 | EC50 [9]: 0.59 µM

C=C(C)C(=O)O[C@H]1C[C@@H](C(=O)OC)[C@]2(C)CC[C@H]3C(=O)O[C@H](c4ccoc4)C[C@]3(C)[C@H]2C1=O
Ki [10]: 0.26 µM | Selectivity [3]: 210 | Selectivity [6]: 7 | Ki [7]: 8.88 µM

COC(=O)[C@@H]1C[C@H](O)[C@H](O)[C@@H]2[C@@]3(C)C[C@@H](c4ccoc4)OC(=O)[C@H]3CC[C@]21C
Ki [10]: > 10 µM | Ki [12]: > 10 µM | Ki [7]: > 10 µM

COC(=O)[C@@H]1C[C@H](OC(=O)C(C)C)C(=O)[C@H]2[C@@]1(C)CC[C@H]1C(=O)O[C@H](c3ccoc3)C[C@]21C
Ki [10]: 2.98 µM | Emax [1]: 105% | EC50 [5]: 0.36 µM | Selectivity [6]: 196 | Ki [7]: > 10 µM

COC(=O)[C@@H]1C[C@H](OC(C)=O)C(=O)[C@H]2[C@@]1(C)CC[C@H]1C(=O)O[C@H](c3ccoc3)C[C@]21C [SALVINORIN A]
inhibition [13]: inactive | ED50 [14]: 1.98 mg/kg | inhibition [15]: inactive | ED50 [16]: 0.59 mg/kg

COC(=O)[C@@H]1C[C@H](O[Si](C)(C)C)C(=O)[C@H]2[C@@]1(C)CC[C@H]1C(=O)O[C@H](c3ccoc3)C[C@]21C
Ki [10]: > 10 µM | Selectivity [3]: > 7 | Selectivity [6]: > 7 | Ki [7]: > 10 µM

CN1CC[C@]23c4c5ccc(O)c4O[C@H]2[C@@H](O)C=C[C@H]3[C@H]1C5 [MORPHINE]
ED50 [17]: 0.8 mg/kg

COC(=O)[C@@H]1C[C@H](O)[C@H](O)[C@H]2[C@@]1(C)CC[C@H]1C(=O)O[C@H](c3ccoc3)C[C@]21C
Ki [10]: 5.74 µM | Selectivity [3]: > 3 | Ki [12]: 3.19 µM | Selectivity [6]: 2 | Ki [7]: > 10 µM

COC(=O)[C@@H]1C[C@H](OS(C)(=O)=O)C(=O)[C@H]2[C@@]1(C)CC[C@H]1C(=O)O[C@H](c3ccoc3)C[C@]21C
Emax [1]: 112% | EC50 [5]: 0.03 µM | Ki [7]: > 10 µM

CCC(=O)O[C@H]1C[C@@H](C(=O)OC)[C@]2(C)CC[C@H]3C(=O)O[C@H](c4ccoc4)C[C@]3(C)[C@H]2C1=O
Ki [10]: > 1 µM | Emax [1]: 110% | Selectivity [3]: 2730 | EC50 [5]: 0.14 µM | Ki [7]: 6.69 µM

COC(=O)C(=O)O[C@H]1C[C@@H](C(=O)OC)[C@]2(C)CC[C@H]3C(=O)O[C@H](c4ccoc4)C[C@]3(C)[C@H]2C1=O
Ki [10]: > 10 µM | Selectivity [3]: > 30 | Selectivity [6]: > 30 | Ki [7]: > 10 µM

COC(=O)[C@@H]1C[C@H](OC(=N)C(Cl)(Cl)Cl)C(=O)[C@H]2[C@@]1(C)CC[C@H]1C(=O)O[C@H](c3ccoc3)C[C@]21C
Ki [10]: > 10 µM | Selectivity [3]: 95 | Selectivity [6]: > 150

C=CCNC(=O)O[C@H]1C[C@@H](C(=O)OC)[C@]2(C)CC[C@H]3C(=O)O[C@H](c4ccoc4)C[C@]3(C)[C@H]2C1=O
Ki [10]: 0.64 µM | Selectivity [3]: 55 | Selectivity [6]: 5 | Ki [7]: 6.46 µM
